PG9 binder = small molecules binding HIV-1 gp120 antibody PG9; TR-FRET gp120-PG9 antibody binding; inhibition, % at 6.7 µM; 0.43% of 360,000 active; AID 624416; in the data active = inhibition above about 8.5%
MT1-MMP act inh = inhibitors of human MT1-MMP activation; P50281; HT1080 RFP-PRO-GFP cells, GFP/RFP ratio fluorescence, overnight; percent of plate control window, DMSO zero; GFP/RFP ratio change, % at 20 µM; 0.061% of 360,000 active; AID 651647;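 active = GFP/RFP ratio change of at least 30% with cell ATP level not reduced by more than half and red fluorescence within 50% of control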
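Assay system: HT1080 RFP-PRO-GFP cells. Benchmarks: DMSO vehicle wells and RFP-L50D-GFP reporter cell wells. Times: overnight cell settling, then overnight compound exposure, 37 °C, 5% CO2. Compound: 20 µM single dose, 1% DMSO. Read-out basis: GFP/RFP fluorescence ratio.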
Rev-erbA mod = modulators of human Rev-erb alpha DNA binding; 0.79% of 370,000 active; activity, % at 10 µM; AID 1259318; Rev-erbα–FITC-DNA binding, fluorescence polarization, 90 min;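 active = activity above about 14%, limit read from the data; passing the limit was not always enough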;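 also: 0% = DMSO wells with 35 nM protein and 100% = DMSO wells with 750 nM protein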
NR2E3 ag-1 = human photoreceptor-specific nuclear receptor agonism. inhibition of corepressor binding, % at 3.98 µM. 0.35% of 360,000 active. CHO-S Gal4-NCOR/VP16-NR2E3 two-hybrid, luciferase. Q9Y5X4;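 active = inhibition above the mean of all tested compounds plus 3 SD, cut at about 70% in these data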;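 also: 0% = DMSO with NR2E3 transfected cells and 100% = cells lacking NR2E3 construct; higher means lower luciferase signal from less NR2E3 corepressor binding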
Target sequence (Q9Y5X4 whole entry, looked up, the tested form may be a part): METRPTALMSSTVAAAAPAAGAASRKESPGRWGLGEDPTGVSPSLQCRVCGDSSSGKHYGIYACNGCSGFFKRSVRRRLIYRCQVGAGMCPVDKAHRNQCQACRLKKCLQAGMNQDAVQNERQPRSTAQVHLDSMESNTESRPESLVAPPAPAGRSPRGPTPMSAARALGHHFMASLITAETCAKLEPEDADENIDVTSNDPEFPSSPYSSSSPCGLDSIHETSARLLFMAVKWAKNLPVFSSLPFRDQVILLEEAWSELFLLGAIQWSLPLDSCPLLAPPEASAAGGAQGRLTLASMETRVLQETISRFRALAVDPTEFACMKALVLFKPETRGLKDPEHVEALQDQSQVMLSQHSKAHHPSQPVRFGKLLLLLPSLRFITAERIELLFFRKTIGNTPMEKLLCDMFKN
NR2E3 ag-2 = NR2E3 (human) agonism | 0.12% of 320,000 active | GST-NR2E3/biotin-RetCOR TR-FRET, 1536-well | inhibition of corepressor binding, % at 4.78 µM | Q9Y5X4 | AID 2300;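 active = percent inhibition above the cutoff of mean plus 3 SD of all tested compounds, set per screening campaign, cut at about 20% in these data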;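 also: 0% = DMSO wells and 100% = biotin wells as full block of FRET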
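Material: NR2E3–RetCOR corepressor complex | Quantity: 1.35 nM GST-tagged NR2E3 final | Schedule: 5 h at 4 °C | Replication: Singlicate compound wells | Reagent: RetCOR corepressor, biotinylated, 7 nM | Controls: Biotin wells as high control, 0.6% DMSO wells as low control | Signal: TR-FRET, Eu(K)-anti-GST donor, streptavidin-D2 acceptor, ex 340, em 617/671 nm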
SKN-1 block = blocks SKN-1 activity in C. elegans | C. elegans VP596 Pgst-4::GFP/RFP ratio, acrylamide-induced, 24 h | inhibition, % at 21.8 µM | 0.49% of 360,000 active;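 active = interference check ratio from 0.5 to 1.5 plus GFP to RFP signal ratio inhibition reaching or exceeding a fixed threshold, cut at about 30% in these data, passing the limit was not always enough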
NR1D1 mod conf = Rev-erb alpha (human) modulation, hit confirmation | shares compounds with Rev-erbA mod | Rev-erb alpha FITC-DNA binding, fluorescence polarization, 90 min | activation, % at 25 µM | 61% of 3,000 active;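 active = activation at or above a set limit, or at least 3 SD above the negative control mean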;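 also: 0% = 35 nM protein with DMSO and 100% = 750 nM protein high control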
RORg counter = RORgamma DNA-binding activity, dose-response counter-screen | shares compounds with Rev-erbA mod | purified RORgamma protein-FITC-DNA binding, fluorescence polarization | IC50, µM | 8% of 910 active;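 active = Compounds whose fitted half-maximal concentration for disrupting protein-DNA binding is below 10 micromolar; the record names Rev-erb in its text, so the target is in doubt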
* = called active by the depositor; i = inactive; / = no result given. Shown are actives, neighbours in structure and some others; about 1.9% of the full set was active somewhere.

SMILES	PG9 binder	MT1-MMP act inh	Rev-erbA mod	NR2E3 ag-1	NR2E3 ag-2	SKN-1 block	NR1D1 mod conf	others
COc1cccc(C(=O)N2CCC[C@@H]2C(=O)N2CCC[C@@H]2C(=O)NCc2ccccc2)c1	-2	/	7	/	/	/	/
Cc1ccccc1-c1ccc2c(c1)[C@@H]1C[C@H](N(C)CC3CCCCC3)[C@H]([C@H](C)O)CN1CC2	-1	/	-3	/	/	/	/
CCOc1ccc(-c2nnn(CC(=O)c3cc(OC)ccc3OC)n2)cc1	-2	3	19*	-14	2	17	5
Cc1cc2c(nc1C)CCCN2Cc1ccccn1	-1	/	-10	/	/	/	/
Cc1ccc2[nH]cc(/C=C/c3cc[n+](C)cc3)c2c1	-21	-134	232*	-37	/	-24	142*	RORg counter=>40
CCOC(=O)c1sc(NC(=O)c2ccccc2OCC)nc1C	-1	-1	36*	-45	2	5	4
COc1ccc(-c2cc3nc[nH]c(=O)c3s2)cc1	1	6	42*	-87	1	12	15
Cc1cc(NC(=O)c2ccc(S(=O)(=O)N3CCCC3)cc2)nc2c1c(=O)oc1ccccc12	-1	-1	36*	-25	/	-10	8
Cc1cc(C)n(-c2nc(Nc3ccccc3C)nc(-n3nc(C)cc3C)n2)n1	2	/	0	/	0	/	/
COc1cc(N=c2ssnc2Cl)cc(OC)c1	2	-10	0	-20	-1	15	/
COc1ccc2cc(C(=O)Nc3ccc(S(N)(=O)=O)cc3)sc(=O)c2c1OC	1	4	26*	7	-31	3	37*	RORg counter=>40
COc1ccc(-n2nc(C(=O)NCC(=O)Nc3cccc(Cl)c3)c3ccccc3c2=O)cc1	1	5	82*	19	1	11	39*	RORg counter=>40
CCOc1ccc(CCNC(=O)COC(=O)Cc2c[nH]c3ccccc23)cc1OCC	0	-5	-4	-5	3	-1	/
COc1cc2[nH]c(=O)c(C(=O)NCc3ccc(F)cc3)c(O)c2cc1OC	1	2	25*	-17	/	-2	19*
CCOC(=O)N1CCC(n2c(SCC(=O)c3ccccc3)nc3ccsc3c2=O)CC1	-2	-8	37*	5	-1	7	55*	RORg counter=i
O=C(NCc1ccccc1)[C@@H]1CCCN1C(=O)[C@H]1CCCN1C(=O)c1ccc(Cl)c(Cl)c1	-1	/	-4	/	/	/	/
COc1ccc(CNC(=O)CS(=O)(=O)Cc2nc(-c3ccc(OC)cc3)oc2C)cc1	0	-3	1	-26	-2	17	/
CC(C)CCNc1nnnc2c1sc1nc(N3CCOCC3)c3c(c12)CC(C)(C)SC3	-1	-3	21*	-6	4	-4	5
COc1cccc(CC(=O)NCC2CCN(C(=O)C(=O)c3cccs3)CC2)c1	1	/	0	/	/	/	/
Clc1ccc(-c2nc3ccc(Br)cn3c2Cc2ccccc2)cc1	7	/	23*	-5	/	15	20*
Cc1cc(NC(=O)C(C)Sc2nc(-c3cccs3)nc3ccccc23)no1 (stereo unspecified)	5	-5	42*	-14	/	3	13
O=C(COc1ncnc2c(Cl)cc(Cl)cc12)NC1CCCCCC1	-1	-1	30*	-17	-4	-6	32*	RORg counter=1.3*
CN1C(=O)c2cc(NC(=O)C3CC3)ccc2OC[C@H]2O[C@@H](CC(=O)NC3CCC3)CC[C@@H]21	/	/	15	/	/	/	/
COc1ccc(S[C@]2(C(=O)NCCc3ccccc3)CC(=O)N[C@@H]2c2ccc(OC)cc2)cc1	/	/	6	/	/	/	/
O=C(c1ccc(N2CCCCC2)c([N+](=O)[O-])c1)N1CCN(S(=O)(=O)c2ccccc2)CC1	-2	7	4	15	1	-8	/
SMILES	PG9 binder	MT1-MMP act inh	Rev-erbA mod	NR2E3 ag-1	NR2E3 ag-2	SKN-1 block	NR1D1 mod conf	others
O=C(c1ccccc1)c1nn(-c2ccccc2)c(=O)cc1C(F)(F)F	0	-5	-4	47	7	13	/
O=[N+]([O-])O[C@@H]1CO[C@H]2[C@@H]1OC[C@@H]2O	/	/	-10	/	/	/	/
Cc1ccc(-c2csc3nc[nH]c(=S)c23)cc1C	-1	-26	24*	43	0	3	32*	RORg counter=>40
COc1cc(C(=O)Nc2nc(-c3cc(C)ccc3C)c(C)s2)ccc1OCC(=O)Nc1ccc(F)cc1	0	-13	71*	-31	3	-5	49*	RORg counter=>40
CCOC(=O)c1sc(NC(=O)CCc2ccc(OC)cc2)nc1C	-1	1	27*	-7	-4	17	13
CC(=O)[C@@]1(O)Cc2c(O)c3c(c(O)c2[C@H](O[C@H]2C[C@H](N)[C@H](O)[C@H](C)O2)C1)C(=O)c1ccccc1C3=O	-6	12	24*	14	/	45	11*
COc1ccc(NC(=O)CSc2nc3ccccc3c(=O)n2-c2ccc3c(c2)OCO3)c(OC)c1	-1	-2	84*	-5	-7	14	127*	RORg counter=>40
O=C(Nc1ccc(Br)cc1F)c1ccc2nsnc2c1	1	3	31*	-24	-2	2	22*
CCN(CC)C(=O)CC[C@@H]1CC[C@]2(CCCN(Cc3ccccn3)C2)O1	/	/	-1	/	/	/	/
Cc1cccc(NC(=O)c2sc(NC(=O)COc3ccccc3)c(C#N)c2C)c1C	1	-3	10	-18	2	2	/
COc1ccc(-c2c(C(F)(F)F)oc3cc(OCC(=O)Nc4ccccc4C(F)(F)F)ccc3c2=O)cc1OC	-2	-9	37*	-29	2	-6	20*
Cc1ccc(-c2nc3ccccc3s2)cc1NC(=O)c1cc(-n2cnnc2)ccc1Cl	4	5	33*	-22	0	9	32*	RORg counter=>40
CSc1nnc2c3cc(F)ccc3n(Cc3ccccc3)c2n1	1	0	59*	-3	0	-10	47*	RORg counter=>40
CCCCCCCCN1C(=O)[C@@H](CC(=O)NCc2cccc(C(F)(F)F)c2)C[C@@]2(C(=O)OC)C1=C[C@H](C1CCCC1)O[C@@H]2C	0	/	-3	/	/	/	/
COC(=O)[C@]12C[C@H](CC(=O)NCCC(C)C)C(=O)N(Cc3ccccc3)C1=C[C@H](C(C)(C)C)O[C@@H]2C	-1	/	3	/	/	/	/
COc1ccccc1Nc1nc2cc(C)ccc2cc1C#N	0	0	96*	-13	1	8	13
Cc1cc(OC(=O)c2cc([N+](=O)[O-])ccc2Cl)c([N+](=O)[O-])c(=O)[nH]1	-2	0	-5	-6	0	1	/
